Assay results of several laboratories.
Compare with care: the assays were run in different laboratories.

Structure (SMILES)	host	matrix	route	dose	notes	half-life
Cc1cc(Nc2ccc(S(F)(F)(F)(F)F)cc2)n2ccnc2n1	male Swiss mouse	plasma	oral	100 mg/kg	single dose	5.8 h
NCC1CCN(c2nc(-c3ccncc3)nc3sc4c(c23)CCCC4)CC1	female CD-1 mouse	plasma	intravenous	10 mg/kg		2.8 h
CC1(C)CC[C@]2(C(=O)O)CC[C@]3(C)C(=CC[C@@H]4[C@@]5(C)C[C@@H](O)[C@H](OC(=O)/C=C/c6ccc(O)cc6)C(C)(C)[C@@H]5CC[C@]43C)[C@@H]2C1 (relative stereo)	mouse	plasma	intraperitoneal	85 µmol/kg	single dose	34.3 h
CNC(=O)[C@H](Cc1c[nH]cn1)NC(=O)CN(CCCc1ccccc1)CC(=O)O	male C57BL/6 mouse	plasma	intraperitoneal	30 mg/kg		0.15 h
CC(C)(C)c1ccc(O)c(CN(Cc2cc(C(C)(C)C)ccc2O)C2CCC(NC(N)=O)CC2)c1 (stereo not shown)	male C57BL/6 mouse	brain	oral	10 mg/kg	single dose	7.36 h
CCOc1ccc(Cc2cc([C@@H]3O[C@H](CO)[C@@H](O)[C@H](O)[C@H]3O)ccc2Cl)cc1	male C57BL/6 mouse	plasma	intravenous	1 mg/kg		3.4 h
COc1ccc(C[C@@H](C(=O)NO)n2cc(CNS(=O)(=O)c3ccc(-c4ccccc4)s3)nn2)cc1	female CD-1 mouse	plasma	intraperitoneal	50 mg/kg		0.5 h
CNC(=O)c1ccccc1Nc1cc(Nc2cc(C)c(C3CCN(CCCCCCNC(=O)COc4cccc5c4C(=O)N(C4CCC(=O)NC4=O)C5=O)CC3)cc2OC(C)C)ncc1C(F)(F)F (stereo not shown)	male Swiss mouse	plasma	intraperitoneal	10 mg/kg		6.1 h
CNCCN(C)c1cc(C#N)cc(CCc2cc(C)cc(N)n2)c1	male BALB/c mouse	brain	intravenous	2 mg/kg		24.8 h
Cc1nc(-c2cnc(NC(C)C)n(C)c2=O)ccc1Oc1ccnc(-c2cnn(C)c2)c1	female mouse	plasma	oral	7.5 mg/kg	single dose	14 h
CC(C)Oc1c(NC(=O)c2ccc(NC(=O)[C@H](CC(N)=O)NC(=O)c3ccc(NC(=O)c4ccc(C#N)cc4)cc3)cc2)ccc(C(=O)Nc2ccc(C(=O)O)cc2)c1O	male CD-1 mouse	plasma	intravenous	5 mg/kg	single dose	0.98 h
CCCc1c(C2CCCCN2CCN2CCOCC2)[nH]c2cc(OC(F)(F)F)ccc12 (stereo not shown)	male mouse	plasma	oral	30 mg/kg		11 h
COc1nc(-c2cc(C)c(N[C@@H](C)c3cc(F)cc(F)c3)nn2)ccc1-n1cnc(C)c1	male CD-1 mouse	plasma	intravenous	1 mg/kg	single dose	3.1 h
OC[C@H]1O[C@@H](c2ccc(Cl)c(Cc3ccc(O[C@H]4CCOC4)cc3)c2)[C@H](O)[C@@H](O)[C@@H]1O	CD-1 mouse	plasma	intravenous	5 mg/kg		0.16 h
CC=Cc1ccc(O)c(OC)c1	mouse	plasma	intranasal	100 mg/kg		0.302 h
Cc1ccc2cncc(N3CCc4c(cc(Cn5ccnc5)cc4-c4cn(C)nc4C(F)(F)F)C3=O)c2c1	male CD-1 mouse	plasma	intravenous	3 mg/kg		1.5 h
CCc1ccc(Cc2cc([C@@H]3O[C@H](CO)[C@@H](O)[C@H](O)[C@H]3O)cc3c2CCC3)cc1	male C57BL/6 mouse	plasma	oral	1 mg/kg		3 h

Structure (SMILES)	host	matrix	route	dose	notes	half-life
COc1cc(OC)c2nccc(N3CCc4c(cc(Cn5ccnc5)cc4-c4cn(C)nc4C(F)(F)F)C3=O)c2c1	male CD-1 mouse	plasma	intravenous	3 mg/kg		0.5 h
COc1ccc(NC(=O)N2CCCCN3[C@H](CO)[C@H](c4ccc(C#Cc5ccccc5)cc4)[C@@H]3C2)cc1	mouse	plasma	intravenous			3 h
CC[C@H](C)[C@@H]1NC(=O)[C@@](C)(NC(=O)[C@H](CCCNC(=N)N)NC(=O)[C@H](CC(C)C)NC(=O)[C@@H](NC(=O)[C@H](CCC(N)=O)NC(=O)[C@H](CC(C)C)NC(C)=O)[C@@H](C)O)CCCC=CCCC[C@@](C)(C(=O)N[C@@H](CC(C)C)C(=O)N[C@@H](Cc2ccc3ccccc3c2)C(N)=O)NC(=O)[C@H](CCCNC(=N)N)NC(=O)[C@H](CCC(N)=O)NC1=O	male BALB/c mouse	plasma	intravenous	5 mg/kg		1.4 h
CCc1cc(OC)c2nccc(N3CCc4c(cc(Cn5ccnc5)cc4-c4cn(C)nc4C(F)(F)F)C3=O)c2c1	male CD-1 mouse	plasma	oral	150 mg/kg		1.6 h
NC[C@@H]1O[C@H](O[C@H]2[C@@H](O)[C@H](O[C@@H]3[C@@H](O)[C@H](N)C[C@H](N)[C@H]3O[C@H]3O[C@H](CO)[C@@H](O)[C@H](O)[C@H]3N)O[C@@H]2CO)[C@H](N)[C@@H](O)[C@@H]1O	male BALB/c mouse	plasma	intravenous	15 mg/kg		2.6 h
COc1ccc([C@@]23Oc4cc(OC)cc(OC)c4[C@]2(O)[C@H](O)[C@H](C(=O)N(C)C)[C@H]3c2ccccc2)cc1	mouse	plasma	intravenous	5 mg/kg		1.5 h
CN1CCC[C@H](CN2c3ccccc3Sc3ccccc32)C1.Cl	mouse	plasma	intraperitoneal	32 mg/kg	single dose	2.82 h
Oc1nc2nonc2cc1Nc1c(F)c(F)c(C(F)(F)F)c(F)c1F	male C57BL/6 mouse	plasma	oral	10 mg/kg		> 15 h
Cn1cnc2c(F)c(Nc3ccc(Br)cc3Cl)c(C(=O)NOCCO)cc21	nude mouse	liver	oral	5 mg/kg	single dose, tumour-bearing	3.5 h
CNC(=O)c1cc(Oc2ccc(NC(=O)Nc3ccc(Cl)c(C(F)(F)F)c3)c(F)c2)ccn1	male mouse	plasma	oral	10 mg/kg	single dose	14.9 h
CCc1cc(C(=O)NC)c2nccc(N3CCc4c(cc(Cn5ccnc5)cc4-c4cn(C)nc4C(F)(F)F)C3=O)c2c1	male CD-1 mouse	plasma	intravenous	3 mg/kg		0.8 h
COc1cc2c(Nc3ccc(Cl)c(Cl)c3F)ncnc2cc1OC[C@@H]1C[C@@H]2CN(C)C[C@@H]2C1	FVB mouse	plasma	oral	70 mg/kg	single dose	14 h
COc1ccc2nccc(N3CCc4c(cc(Cn5ccnc5)cc4-c4cn(C)nc4C(F)(F)F)C3=O)c2c1	male CD-1 mouse	plasma	intravenous	3 mg/kg		0.7 h
CN(C)C/C=C/C(=O)Nc1ccc(O[C@@H]2CCC[C@@H](Nc3ncc(Cl)c(-c4c[nH]c5ccccc45)n3)C2)cc1	male Swiss mouse	plasma	intravenous	3 mg/kg		2.25 h
Cc1noc(-c2ccc(CSCCC(=O)O)cc2)c1NC(=O)O[C@H](C)c1ccccc1Cl	mouse	plasma	intravenous	5 mg/kg		0.49 h
COc1ccc(C(O)COc2ccc(-c3csc(-c4ccc(OCC(O)c5ccc(OC)c(OC)c5)cc4)n3)cc2)cc1OC (stereo not shown)	C57BL/6 mouse	plasma	intravenous	3 mg/kg		3 h
Cc1noc([C@H](Cc2c[nH]cn2)NC(=O)CN(CCCc2ccccc2)CC(=O)O)n1	male C57BL/6 mouse	plasma	intraperitoneal	30 mg/kg		0.233 h
